Measurements reported in ChEMBL document CHEMBL1154871, “Synthesis of new spiroindolinones incorporating a benzothiazole moiety as antioxidant agents” (Eur J Med Chem, 2010).

Legend:
Format in all cases: functional
[1] = Antioxidant activity assessed as inhibition of Fe(3+)/ascorbate-induced lipid peroxidation in liposomes after 1 hr by TBARS assay
In short: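 Lecithin liposomes were sonicated in 10 mmol/L phosphate buffer, pH 7.4. Final mix: 3.08 mg liposome/mL, 123.2 µmol FeCl3, 123.2 µmol ascorbic acid, test compound 0.025–0.4 mM. Incubated 1 h at 37 °C. MDA measured by TBA reaction; n-butanol layer read at 532 nm against a lecithin-free blank. EC50 is the concentration reducing TBARS to 50% of control.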

[2] = Antioxidant activity assessed as trolox equivalent of ABTS free radical scavenging activity after 6 mins by […]
In short: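 ABTS radical cation solution was added to compounds (0.2–6.25 mM). Decrease in absorbance at 734 nm was read exactly 6 min after mixing, with ethanol blanks. A Trolox standard curve (final 0–20 µM in ethanol) gives TEAC, the mM Trolox equivalent to 1 mM compound. Run in triplicate.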

[3] = system: Radical scavenging activity; experiment: Antioxidant activity assessed as DPPH radical scavenging activity after 30 mins by spectrophotometry
In short: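 Test compounds (0.2–6.25 mM) dissolved in DMSO, added to 6×10^-5 M methanolic DPPH. Mixture held 30 min at room temperature in the dark, then absorbance read at 517 nm against methanol. Scavenging % = [1 − A_sample/A_control] × 100, with a negative control lacking sample. Triplicates averaged; EC50 taken from dose–response.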

[4] = Antioxidant activity assessed as reduction of […]/ferricyanide complex after 20 mins by spectrophotometry
In short: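 Compounds (1.6–6.25 mM) mixed with 0.2 M phosphate buffer, pH 6.6, and 1% potassium ferricyanide, 20 min at 50 °C. Stopped with 1% TCA and centrifuged at 2790 g for 10 min. Supernatant plus water and 0.1% FeCl3 read at 700 nm. EC50 is the concentration giving absorbance 0.5. Mean ± SD of triplicates.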

| Structure (SMILES) | EC50 [1] | EC50 [2] | EC50 [3] | EC50 [4] |
| --- | --- | --- | --- | --- |
| CN1C(=O)C2(Nc3ccccc3S2)c2cc([N+](=O)[O-])ccc21 (centres undefined) | 92 µM | 1340 µM | 1270 µM | 5140 µM |
| Cc1c(C)c2c(c(C)c1O)CC[C@@](C)(CCC[C@H](C)CCC[C@H](C)CCCC(C)C)O2 [ALPHA-TOCOPHEROL] | 153 µM | 1200 µM | 350 µM | 1950 µM |
| O=C1O[C@H]([C@@H](O)CO)C(O)=C1O [ASCORBIC ACID] |  | 1200 µM | 360 µM | 650 µM |

The remaining lines, values ahead:

| EC50 [1] | EC50 [2] | EC50 [3] | EC50 [4] | Structure (SMILES) |
| --- | --- | --- | --- | --- |
| 75 µM | 1140 µM | 1240 µM | 4020 µM | CN1C(=O)C2(Nc3ccccc3S2)c2cc(Cl)ccc21 (centres undefined) |
| 34 µM | 1040 µM | 1010 µM | 4220 µM | CN1C(=O)C2(Nc3ccccc3S2)c2cc(Br)ccc21 (centres undefined) |
